Measurements from different studies.
Each line is one published result; the experiments were not run side by side.

| SMILES | cell line | test | setting | IC50 [µM] |
| --- | --- | --- | --- | --- |
| O=C1CCP(=[Se])(c2ccccc2)CC1 | SW-620 | cell growth or viability, MTT | 72 h | > 100 |
| CC[C@H](C)[C@H](NC(=O)[C@H](CCCCN)NC(=O)[C@H](CCCCN)NC(=O)[C@H](CC(C)C)NC(=O)[C@H](CCCCN)NC(=O)[C@H](CCCCN)NC(=O)[C@H](Cc1ccccc1)NC(=O)[C@H](Cc1ccccc1)NC(=O)[C@H](CCCNC(=N)N)NC(=O)[C@H](CCCNC(=N)N)NC(=O)[C@@H](NC(=O)[C@H](CCCCN)NC(=O)[C@H](CCCNC(=N)N)NC(=O)[C@@H](NC(=O)[C@@H](N)Cc1ccc(O)cc1)[C@@H](C)CC)[C@@H](C)CC)C(=O)N[C@@H](CC(C)C)C(=O)N[C@@H](CCCCN)C(=O)N[C@@H](CCCCN)C(N)=O | THP-1 | cell growth or viability, resazurin |  | 5.2 |
| N.N.[Cl][Pt][Cl] | MCF7 | cell growth or viability, MTT | 48 h | 27.8 |
| O=C(NCc1ccccc1)c1cn(Cc2ccc(C(F)(F)F)cc2)c2ccc(Oc3ccccc3)cc2c1=O | MCF7 | cell growth or viability, MTT |  | < 12 |
| CC[C@@]1(O)C(=O)OCc2c1cc1n(c2=O)Cc2cc3ccccc3nc2-1 | MP46 | cell growth or viability, ATP luminescence | 72 h | 0.21 |
| O=C(NCc1ccc(F)cc1)c1cn(Cc2ccc(C(F)(F)F)cc2)c2ccc(Oc3ccccc3)cc2c1=O | MCF7 | cell growth or viability, MTT | 24 h | 8.32 |
| CC(C)[C@H](NC(=O)[C@H](Cc1c[nH]c2ccccc12)NC(=O)[C@H](Cc1c[nH]cn1)NC(=O)[C@H](CCCNC(=N)N)NC(=O)[C@H](CCCNC(=N)N)NC(=O)[C@H](Cc1c[nH]c2ccccc12)NC(=O)[C@H](Cc1c[nH]c2ccccc12)NC(=O)[C@H](Cc1c[nH]cn1)NC(=O)[C@H](Cc1c[nH]c2ccccc12)NC(=O)[C@H](CCCNC(=N)N)NC(=O)[C@@H](N)CCCCN)C(=O)N[C@H](C(=O)N[C@@H](Cc1c[nH]c2ccccc12)C(N)=O)C(C)C | THP-1 | cell growth or viability, MTT |  | 103 |
| O=C(NCc1ccc(O)cc1)c1cn(Cc2ccc(F)cc2)c2ccc(Oc3ccccc3)cc2c1=O | MCF7 | cell growth or viability, MTT | 48 h | 78.5 |
| S=P1(c2ccccc2)CCCCC1 | SW-620 | cell growth or viability, MTT | 72 h | > 100 |
| COc1ccc2c(c1OC)CN1CCc3cc4c(cc3[C@@H]1C2)OCO4 | HepaRG | reactive oxygen species, inhibitor | 16 h | 2.69 |
| N.N.[Cl][Pt][Cl] | SW-620 | cell growth or viability, MTT | 72 h | 6.7 |
| Cc1sc2c(c1C)C(c1ccc(Cl)cc1)=N[C@@H](CC(N)=O)c1nnc(C)n1-2 | MP46 | cell growth or viability, ATP luminescence | 72 h | 0.109 |
